Test results: ChEMBL document CHEMBL1150405, “Structure-activity study of endomorphin-2 analogs with C-terminal modifications by NMR spectroscopy and molecular modeling” (Bioorg Med Chem, 2008)

Experiments:
Mu-type opioid receptor = Mu-type opioid receptor (Rattus norvegicus, UniProt P33535); test: Displacement of [3H]DAMGO from mu opioid receptor in rat brain membrane; format: cell membranes
How it was run: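 Wistar rat brain membranes (cerebellum removed) in 50 mM Tris–HCl, pH 7.4. [³H]DAMGO at 0.5 nM with varying peptide concentrations for 1 h at 25 °C in a rotating incubator. Stopped by vacuum filtration through GF/C filters, washed three times with ice-cold buffer, then scintillation counted. Nonspecific binding taken with naloxone. Duplicates, repeated at least three times; Ki derived.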

[1] = Selectivity ratio of IC50 for guinea pig ileum to IC50 for mouse vas deferens assay; format: tissue-based
Mu-opioid receptor = Mu-opioid receptor (Cavia porcellus, UniProt Q8CGM4); test: Agonist activity at mu opioid receptor in guinea pig ileum assessed as inhibition of electrically-stimulated contraction; format: functional, tissue-based
Mu-opioid receptor, sequence (Q8CGM4 whole entry): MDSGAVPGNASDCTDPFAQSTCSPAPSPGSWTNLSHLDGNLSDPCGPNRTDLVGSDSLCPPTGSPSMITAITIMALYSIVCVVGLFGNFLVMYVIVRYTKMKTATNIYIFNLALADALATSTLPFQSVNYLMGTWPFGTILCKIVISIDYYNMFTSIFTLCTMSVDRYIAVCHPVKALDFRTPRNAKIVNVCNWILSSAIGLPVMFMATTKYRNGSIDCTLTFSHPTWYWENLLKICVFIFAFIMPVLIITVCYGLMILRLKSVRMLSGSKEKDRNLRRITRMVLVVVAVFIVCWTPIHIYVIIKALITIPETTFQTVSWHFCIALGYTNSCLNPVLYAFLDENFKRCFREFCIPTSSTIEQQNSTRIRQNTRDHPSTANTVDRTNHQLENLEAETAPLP
How it was run: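 Guinea pig ileum in a 10-ml bath of Krebs–Henseleit solution at 37 °C, aerated with 95% O₂/5% CO₂. Twitches evoked by 0.1-Hz, 50-V, 0.5-ms rectangular pulses; isometric recording. […] Arithmetic mean of five to eight measurements.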

[2] = biological target: Delta-type opioid receptor (Mus musculus, UniProt P32300); test: Agonist activity at delta opioid receptor in mouse vas deferens assessed as inhibition of electrically-stimulated contraction; format: functional, tissue-based
Delta-type opioid receptor (Mus musculus, UniProt P32300), sequence (P32300 whole entry): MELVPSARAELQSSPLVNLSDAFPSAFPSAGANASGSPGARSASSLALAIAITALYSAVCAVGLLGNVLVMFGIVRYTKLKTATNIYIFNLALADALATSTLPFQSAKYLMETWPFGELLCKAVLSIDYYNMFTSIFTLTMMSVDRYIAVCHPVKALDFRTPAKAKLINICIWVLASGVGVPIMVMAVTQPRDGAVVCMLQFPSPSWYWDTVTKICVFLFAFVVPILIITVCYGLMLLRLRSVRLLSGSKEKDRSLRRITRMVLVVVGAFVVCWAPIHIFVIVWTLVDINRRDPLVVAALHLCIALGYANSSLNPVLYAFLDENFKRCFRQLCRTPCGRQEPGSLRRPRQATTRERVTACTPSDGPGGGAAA
How it was run: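 Mouse vas deferens held at 36 °C in aerated (95% O₂/5% CO₂) Krebs–Henseleit, 10-ml bath. Pulse pairs (1-ms width, 100 ms apart, 9 V/cm supramaximal) repeated every 10 s; isometric twitch recording.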

[3] = biological target: Delta-type opioid receptor (Rattus norvegicus, UniProt P33533); test: Displacement of [3H]DPDPE from delta opioid receptor in rat brain membrane; format: cell membranes
Delta-type opioid receptor (Rattus norvegicus, UniProt P33533), sequence (P33533 whole entry): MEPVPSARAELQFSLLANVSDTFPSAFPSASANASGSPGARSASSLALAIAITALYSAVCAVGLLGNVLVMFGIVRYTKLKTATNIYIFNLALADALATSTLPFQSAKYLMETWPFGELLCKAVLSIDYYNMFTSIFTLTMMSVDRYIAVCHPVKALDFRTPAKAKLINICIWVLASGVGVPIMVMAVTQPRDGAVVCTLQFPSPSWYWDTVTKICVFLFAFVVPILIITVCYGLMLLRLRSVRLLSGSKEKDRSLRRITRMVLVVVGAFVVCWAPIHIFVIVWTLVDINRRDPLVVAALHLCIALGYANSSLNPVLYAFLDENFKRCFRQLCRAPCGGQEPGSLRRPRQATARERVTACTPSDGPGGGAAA
How it was run: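 Wistar rat brain membranes (cerebellum removed) in 50 mM Tris–HCl, pH 7.4. [³H]DPDPE at 1 nM with varying peptide concentrations for 3 h at 25 °C in a rotating incubator. GF/C vacuum filtration, three ice-cold buffer washes, scintillation counting. Naloxone defined nonspecific binding. Duplicates, repeated at least three times; Ki calculated.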

Rattus norvegicus = organism: Rattus norvegicus; test: Selectivity ratio of Ki for delta opioid receptor to Ki for mu opioid receptor in rat brain membrane; format: cell membranes

Mu-type opioid receptor, sequence (P33535 whole entry): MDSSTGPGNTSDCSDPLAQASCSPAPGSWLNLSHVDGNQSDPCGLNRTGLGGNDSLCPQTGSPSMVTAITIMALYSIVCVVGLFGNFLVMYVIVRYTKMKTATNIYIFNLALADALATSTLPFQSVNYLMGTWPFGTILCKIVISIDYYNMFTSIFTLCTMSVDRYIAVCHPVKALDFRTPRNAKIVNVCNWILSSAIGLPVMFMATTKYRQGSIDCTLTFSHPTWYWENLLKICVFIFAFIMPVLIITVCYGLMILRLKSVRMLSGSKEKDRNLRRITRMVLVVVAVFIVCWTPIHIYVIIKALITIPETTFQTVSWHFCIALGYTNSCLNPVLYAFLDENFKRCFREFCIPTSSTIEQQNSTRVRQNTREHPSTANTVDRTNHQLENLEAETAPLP

Compound | Ki (Mu-type opioid receptor) [nM] | IC50 ratio (guinea pig ileum / mouse vas deferens) [1] | IC50 (Mu-opioid receptor) [nM] | IC50 [2] [nM] | Ki [3] [nM] | Ratio Ki (Rattus norvegicus)
CCOC(=O)[C@H](Cc1ccccc1)NC(=O)[C@H](Cc1ccccc1)NC(=O)[C@@H]1CCCN1C(=O)[C@@H](N)Cc1ccc(O)cc1 | 15 | 1 | 64.4 | 63.7 | 2940 | 196
N[C@@H](Cc1ccc(O)cc1)C(=O)N1CCC[C@H]1C(=O)N[C@@H](Cc1ccccc1)C(=O)N[C@H](CO)Cc1ccccc1 | 6.34 | 1 | 29.3 | 29.2 | > 10000 | > 1580
CNC(=O)[C@H](Cc1ccccc1)NC(=O)[C@H](Cc1ccccc1)NC(=O)[C@@H]1CCCN1C(=O)[C@@H](N)Cc1ccc(O)cc1 | 29.2 | 2.5 | 136 | 54.6 | 8470 | 290
COC(=O)[C@H](Cc1ccccc1)NC(=O)[C@H](Cc1ccccc1)NC(=O)[C@@H]1CCCN1C(=O)[C@@H](N)Cc1ccc(O)cc1 | 9.07 | 1.1 | 42.1 | – | > 10000 | > 1100
CC(C)(C)OC(=O)[C@H](Cc1ccccc1)NC(=O)[C@H](Cc1ccccc1)NC(=O)[C@@H]1CCCN1C(=O)[C@@H](N)Cc1ccc(O)cc1 | 50.3 | 40.5 | 3000 | 74.1 | 247 | 4.9
NNC(=O)[C@H](Cc1ccccc1)NC(=O)[C@H](Cc1ccccc1)NC(=O)[C@@H]1CCCN1C(=O)[C@@H](N)Cc1ccc(O)cc1 | 9.35 | 0.71 | 132 | – | > 10000 | > 1070
CN(C)C(=O)[C@H](Cc1ccccc1)NC(=O)[C@H](Cc1ccccc1)NC(=O)[C@@H]1CCCN1C(=O)[C@@H](N)Cc1ccc(O)cc1 | 273 | 0.66 | 1810 | 2720 | > 10000 | > 36.7
